Our source for the IC50 values is ChEMBL document CHEMBL1125414, “A novel class of calcium-entry blockers: the 1[[4-(aminoalkoxy)phenyl]sulfonyl]indolizines” (J Med Chem, 1992).

Structures are written as SMILES.

For experiment [1], the species on record is Rattus norvegicus. The experiment in a line: Molar concentration required to block [Ca2+] induced contraction of K+ depolarized rat aorta by 50%. Format: functional. Summed up: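 Spiral strips of thoracic aorta from male Wistar rats in modified Krebs solution, 95% O2/5% CO2, 37 °C, depolarized preparation. pD2 taken as negative log molar antagonist concentration reducing maximal contraction by 50%.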

Experiment [2] can be described thus: Displacement of [3H]nitrendipine binding to L-type calcium channel of Guinea pig cerebral cortex membranes. The class given is tissue-based, Cavia porcellus. Background: In a radioligand displacement assay an active substance lowers the binding of a labelled ligand.

With `CCCN(CCC)CCCOc1ccc(S(=O)(=O)c2c(C(C)C)cn3ccccc23)cc1`, inhibition in experiment [1] was half-maximal at 102 nM (IC50). Take `CC(C)c1cn2ccccc2c1S(=O)(=O)c1ccc(OCCCNCCc2ccccc2)cc1`: the IC50 (as a rule, the concentration that inhibits the measured activity by half) in experiment [2] was 4 nM; in experiment [1], 81.5 nM. With `CCCCc1cn2ccccc2c1S(=O)(=O)c1ccc(OCCCN(CCCC)CCCC)cc1`, the half-maximal inhibitory concentration (IC50) in experiment [2] was found to be 22 nM; in experiment [1] it was 284 nM. For `CCCCN(CCCC)CCCOc1ccc(S(=O)(=O)c2c(C)cn3ccccc23)cc1`, in that order: 69 nM and 162 nM.

Regarding `CCN(CC)CCCOc1ccc(S(=O)(=O)c2c(C(C)C)cn3ccccc23)cc1`, the IC50 amounted to 51 nM in experiment [2] and 228 nM in experiment [1].

With `CCCCCN(CCCCC)CCCOc1ccc(S(=O)(=O)c2c(C(C)C)cn3ccccc23)cc1`, the IC50 in experiment [2] was 0.89 nM; in experiment [1], 89.6 nM. For `COc1ccc(CCN(C)CCCOc2ccc(S(=O)(=O)c3c(C(C)C)cn4ccccc34)cc2)cc1OC` [FANTOFARONE], in that order: 0.61 nM and 5.6 nM. For the compound `CCc1cn2ccccc2c1S(=O)(=O)c1ccc(OCCCNCCc2ccc(OC)c(OC)c2)cc1`, the IC50 in experiment [2] was determined as 4.6 nM; in experiment [1], 11 nM. Take `CCCCN(CCCC)CCCOc1ccc(S(=O)(=O)c2c(CC)cn3ccccc23)cc1`: the half-inhibitory concentration (IC50) was 14 nM in experiment [2] and 31.3 nM in experiment [1].

The compound `CCN(CC)CCCOc1ccc(S(=O)(=O)c2c(C)cn3ccccc23)cc1` came in with a 50% inhibitory concentration (IC50) in experiment [1] of 3390 nM. For the compound `CCCCN(CCCC)CCCCCOc1ccc(S(=O)(=O)c2c(CC)cn3ccccc23)cc1`, the concentration for half-maximal inhibition (IC50) in experiment [2] is 20 nM; in experiment [1], 97.4 nM. Regarding `COc1ccc(CCN(C)CCCCOc2ccc(S(=O)(=O)c3c(C(C)C)cn4ccccc34)cc2)cc1OC`, the concentration for half-maximal inhibition (IC50) in experiment [2] was found to be 2.3 nM; in experiment [1], 21.6 nM. For `CCCCN(CCCOc1ccc(S(=O)(=O)c2c(C(C)C)cn3ccccc23)cc1)CCc1ccc(OC)c(OC)c1`, in that order: 0.84 nM and 18.7 nM. For `COc1cc(CCN(C)CCCOc2ccc(S(=O)(=O)c3c(C(C)C)cn4ccccc34)cc2)cc(OC)c1`, in that order: 0.19 nM and 2.12 nM.

Regarding `CC(C)c1cn2ccccc2c1S(=O)(=O)c1ccc(OCCCNC(C)(C)C)cc1`, the IC50 in experiment [2] turned out to be 17.2 nM; in experiment [1], 41.8 nM. For `CC(C)c1cn2ccccc2c1S(=O)(=O)c1ccc(OCCCN2CCN(c3ccccc3)CC2)cc1`, the values for the IC50 in experiment [2] and in experiment [1] were 14 nM and 205 nM, respectively. For `CC(C)(C)NCCCOc1ccc(S(=O)(=O)c2c(C(C)(C)C)cn3ccccc23)cc1`, in that order: 90 nM and 443 nM. On to `COc1ccc([C@@H]2Sc3ccccc3N(CCN(C)C)C(=O)[C@@H]2OC(C)=O)cc1` [DILTIAZEM], for which the IC50 in experiment [2] was determined as 59 nM; in experiment [1] it was 303 nM. For the compound `COc1ccc(CCN(C)CCCC(C#N)(c2ccc(OC)c(OC)c2)C(C)C)cc1OC` (stereo unspecified), the 50% inhibitory concentration (IC50) in experiment [2] came to 38 nM; in experiment [1], 47.1 nM. `CC(C)c1cn2ccccc2c1S(=O)(=O)c1ccc(OCCCN2CCC(c3ccccc3)CC2)cc1`: the half-inhibitory concentration (IC50) in experiment [2] worked out at 6.6 nM; in experiment [1], 80.9 nM. For `CCc1cn2ccccc2c1S(=O)(=O)c1ccc(OCCCN2CCCCC2)cc1`, in that order: 274 nM and 357 nM.

For the compound `COc1ccc(CCN(C)CCCOc2ccc(S(=O)(=O)c3c(C(C)C)cn4ccccc34)cc2)cc1`, the 50% inhibitory concentration (IC50) was 8.7 nM in experiment [2] and 22.6 nM in experiment [1].

`COc1ccc(CN(C)CCCOc2ccc(S(=O)(=O)c3c(C(C)C)cn4ccccc34)cc2)cc1OC`: the IC50 amounted to 0.62 nM in experiment [2] and 3.18 nM in experiment [1]. For `CCCCc1cn2ccccc2c1S(=O)(=O)c1ccc(OCCCN(CCC)CCC)cc1`, the figures for the 50% inhibitory concentration (IC50) in experiment [2] and in experiment [1] were 129 nM and 570 nM, respectively. For the compound `COc1ccc(CCNCCCOc2ccc(S(=O)(=O)c3c(C(C)C)cn4ccccc34)cc2)cc1OC`, the 50% inhibitory concentration (IC50) in experiment [2] is 1.8 nM; in experiment [1], 5.05 nM. Consider `CCCN(CCC)CCCOc1ccc(S(=O)(=O)c2c(C)cn3ccccc23)cc1`, for which the IC50 in experiment [2] was 648 nM; in experiment [1], 957 nM. As for `COc1cc(CCN(C)CCCOc2ccc(S(=O)(=O)c3c(C(C)C)cn4ccccc34)cc2)cc(OC)c1OC`, the half-maximal inhibitory concentration (IC50) in experiment [2] was 0.6 nM; in experiment [1] it was 2.24 nM. In the case of `CCCCN(CCCC)CCOc1ccc(S(=O)(=O)c2c(CC)cn3ccccc23)cc1`, the figures for the IC50 in experiment [2] and in experiment [1] were 33 nM and 72.2 nM, respectively.

For `CC(C)(C)NCCCOc1ccc(S(=O)(=O)c2c(C3CC3)cn3ccccc23)cc1`, the IC50 in experiment [2] was determined as 43 nM; in experiment [1], 66.5 nM. For `CCCCN(CCCC)CCCOc1ccc(S(=O)(=O)c2c(CCC)cn3ccccc23)cc1`, in that order: 14 nM and 54.3 nM. Compound `CCc1cn2ccccc2c1S(=O)(=O)c1ccc(OCCCN(C)CCc2ccc(OC)c(OC)c2)cc1` yielded an IC50 in experiment [1] of 13.4 nM. On to `CCCCCN(CCCCC)CCCOc1ccc(S(=O)(=O)c2c(CC)cn3ccccc23)cc1`, for which the values for the IC50 in experiment [2] and in experiment [1] were 6.3 nM and 62.4 nM, respectively. Consider `CCCN(CCC)CCCOc1ccc(S(=O)(=O)c2c(CC)cn3ccccc23)cc1`, for which the IC50 in experiment [2] stood at 181 nM; in experiment [1] it was 150 nM.

As for `COC(=O)C1=C(C)NC(C)=C(C(=O)OC)C1c1ccccc1[N+](=O)[O-]` [NIFEDIPINE], the concentration for half-maximal inhibition (IC50) was 2.5 nM in experiment [2] and 1.16 nM in experiment [1]. `COc1ccc(CCN(C)CCCOc2ccc(S(=O)(=O)c3c(C4CC4)cn4ccccc34)cc2)cc1OC`: the results for the IC50 in experiment [2] and in experiment [1] were 0.74 nM and 3.9 nM, respectively. For `CCCCN(CCCC)CCCOc1ccc(S(=O)(=O)c2c(-c3ccccc3)cn3ccccc23)cc1`, in that order: 156 nM and 1620 nM. For `CCCCCCCCN(CCCCCCCC)CCCOc1ccc(S(=O)(=O)c2c(C(C)C)cn3ccccc23)cc1`, in that order: 6.5 nM and 30100 nM. Consider `CCCCN(CCCC)CCCCOc1ccc(S(=O)(=O)c2c(C(C)C)cn3ccccc23)cc1`, for which the half-maximal inhibitory concentration (IC50) in experiment [2] worked out at 1.3 nM; in experiment [1], 20.2 nM. For `COc1cccc(CCN(C)CCCOc2ccc(S(=O)(=O)c3c(C(C)C)cn4ccccc34)cc2)c1`, in that order: 2.6 nM and 7.86 nM. For `CCCCN(CCCC)CCCOc1ccc(S(=O)(=O)c2c(C(C)C)cn3ccccc23)cc1`, in that order: 2.1 nM and 21.6 nM.

As to `CCCCN(CCCC)CCCOc1ccc(S(=O)(=O)c2c(C3CCCCC3)cn3ccccc23)cc1`, the half-inhibitory concentration (IC50) was determined as 113 nM in experiment [2] and 4070 nM in experiment [1]. For `COc1ccc(CN(C)CCCCOc2ccc(S(=O)(=O)c3c(C(C)C)cn4ccccc34)cc2)cc1OC`, in that order: 4.5 nM and 14.6 nM. As for `COc1cc(CCNCCCOc2ccc(S(=O)(=O)c3c(C(C)C)cn4ccccc34)cc2)cc(OC)c1`, the IC50 in experiment [2] came to 0.53 nM; in experiment [1] it was 2.32 nM. For `COc1ccc(CN(C)CCCOc2ccc(S(=O)(=O)c3c(C4CC4)cn4ccccc34)cc2)cc1OC`, in that order: 1.9 nM and 4.7 nM. For `CCc1cn2ccccc2c1S(=O)(=O)c1ccc(OCCCNC(C)(C)C)cc1`, in that order: 130 nM and 413 nM. For `CC(C)c1cn2ccccc2c1S(=O)(=O)c1ccc(OCCCN(C)C)cc1`, in that order: 201 nM and 390 nM.

For the compound `CCCCN(CCCC)CCCOc1ccc(S(=O)(=O)c2c(C3CC3)cn3ccccc23)cc1`, the IC50 in experiment [2] was 2.5 nM; in experiment [1] it was 10.9 nM.

Consider `CCCCN(CCCC)CCCOc1ccc(S(=O)(=O)c2c(C(C)(C)C)cn3ccccc23)cc1`, for which the IC50 in experiment [2] was 9.6 nM; in experiment [1], 51.9 nM.

In the case of `CCCCN(CCCC)CCCCOc1ccc(S(=O)(=O)c2c(CC)cn3ccccc23)cc1`, the IC50 in experiment [2] worked out at 4.6 nM; in experiment [1] it was 33.3 nM. For `COc1ccc(NCCCOc2ccc(S(=O)(=O)c3c(C(C)C)cn4ccccc34)cc2)cc1OC`, in that order: 383 nM and 396 nM.

In the case of `COc1ccc(CNCCCOc2ccc(S(=O)(=O)c3c(C(C)C)cn4ccccc34)cc2)cc1OC`, the IC50 in experiment [2] stood at 1.2 nM; in experiment [1], 13 nM. For `CC(C)c1cn2ccccc2c1S(=O)(=O)c1ccc(OCCCNCc2ccccc2)cc1`, in that order: 4.5 nM and 22.8 nM.
